PubChem BioAssay
Inconclusive results are not listed. The source made the active and inactive calls.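 How the source made its calls, unless noted: active means RAM network inhibition above 8.4% in each of two replicates, 3 SD over the compound average; inconclusive means above 8.4% inhibition in only one replicate; inactive means 8.4% inhibition or less in each replicate.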

Assays:
[1] = OD615 S. cerevisiae growth inhibition, permissive medium, pilot counter-assay, permissive growth control for S. cerevisiae lifespan shortening project (AID 705;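 active means growth inhibition above 25% in both replicates, a cutoff set 3 SD above the mean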); settings: OD615, 24 h, at 10 µM, stronger effect = higher value
Method in brief: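 System: S. cerevisiae with engineered DeaD lifespan system / Measured by: absorbance (optical density) at 615 nm / Read-out: reduction in yeast growth (OD615) / Times: 4 h cell pre-growth, 24 h exposure at 30 °C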

[2] = Restrictive medium S. cerevisiae growth inhibition, OD615, pilot screen of yeast lifespan reduction project, restrictive growth control (AID 706;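 active means growth inhibition above a set limit, 3 SD over mean compound inhibition, in both replicates, cut at about 43% in these data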;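 further: modified DeaD lifespan yeast strain shifted to restrictive glucose medium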); settings: OD615, 48 h, at 10 µM, stronger effect = higher value
Method in brief: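 System: Engineered S. cerevisiae DeaD strain | Buffer or medium: Glucose-based CSMM-D restrictive medium | Schedule: 4 h pre-incubation, 48 h exposure at 30 °C | Technique: Optical density at 615 nm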

[3] = viability gain of MRP-1-high H69AR cells under doxorubicin, pilot screen, MRP-1 activator project, CellTiter-Glo, duplicate (AID 807;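 active means viability increase at or above a cutoff of the median across tested compounds plus 3 SD, cut at about 8.5% in these data, passing the limit was not always enough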;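 further: compound pretreatment 18-22 h then 72 h combined with doxorubicin; 0% = doxorubicin alone and 100% = vehicle without doxorubicin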); settings: H69AR viability with doxorubicin, CellTiter-Glo luminescence; at 10 µM; stronger effect = higher value
[4] = growth suppression of beta-catenin knockout HCT116, pilot screen, human colon tumor cells (AID 823;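 active means cell viability at or below a set limit in both duplicate runs, the limit being the all-compound median minus 4 SD, cut at about 23% in these data, passing the limit was not always enough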;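 further: 0% = wells killed by 20 µM Hyamine and 100% = untreated DMSO cell wells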); settings: CellTiter-Glo, 60 h, at 10 µM, stronger effect = lower value
[5] = growth suppression of PTEN-deleted HCT116, pilot screen, cell-based, HCT116 clonal line, CellTiter-Glo (AID 824;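 active means viability at or below 27.92% in each of two runs, the all-compound median minus 4 SD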;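 further: 0% = 20 µM Hyamine control and 100% = vehicle cell control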); settings: 60 h, at 10 µM, stronger effect = lower value
[6] = inhibitors of the yeast RAM network, pilot screen, dse1pr::URA3 reporter, 5-FOA selection (AID 869;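 active means inhibition over a set limit, the all-compound mean plus 3 SD, in both replicate runs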;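 further: 0% = DMSO wells with no growth and 100% = 10 µM 1-NA-PP1 with full growth; RAM network block rescues cells from 5-FOA so hits raise OD615 growth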); settings: S. cerevisiae dse1pr::URA3 5-FOA growth, OD615, 2 d; at 10 µM; stronger effect = higher value; strain carries analog-sensitive mutant Cbk1 kinase
[7] = RAM signaling pathway blockade in yeast – S. cerevisiae, Pdr1DBD-CYC8 efflux-inhibited sensitized strain, primary screen (AID 1298);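 further: 0% = DMSO untreated cells without growth and 100% = 10 µM 1-NA-PP1 full growth; higher means more yeast growth rescued from 5-FOA killing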; settings: S. cerevisiae cbk1-as DSE1-URA3 strain, 5-FOA growth OD615, 2 d; at 50 µM; stronger effect = higher value

O=C(c1ccccc1)N1CCN(C2CC(=O)N(CCc3ccccc3)C2=O)CC1 (stereo not drawn)
inactive: growth inhibition [1] -3.21% | growth inhibition [2] 4.64% | viability increase [3] 1.3% | viability [4] 96.8% | viability [5] 100% | inhibition [6] 2.52% | RAM network inhibition [7] 4.98%

CCCCn1cc(C(C)(C)C)c(C#N)c1NC(C)=O
inactive: growth inhibition [1] -21.7% | growth inhibition [2] -4.88% | viability increase [3] -1.24% | viability [4] 97.8% | viability [5] 98.8% | inhibition [6] 1.43% | RAM network inhibition [7] 5.33%

O=C(NCc1ccc(F)cc1)c1cnc2n(c1=O)CCS2
inactive: growth inhibition [1] -2.45% | growth inhibition [2] -2.23% | viability increase [3] 2.85% | viability [4] 101% | viability [5] 102% | inhibition [6] 0.54% | RAM network inhibition [7] -0.84%

Cc1ccc(C(=O)Nc2cccc(C(=O)O)c2)cc1S(=O)(=O)N1CCCCC1
inactive: growth inhibition [1] 5.02% | growth inhibition [2] 11.4% | viability increase [3] 0.18% | viability [4] 96% | viability [5] 100% | inhibition [6] 1.35% | RAM network inhibition [7] 0.1%

Cc1nnc(NC(=O)CSc2nnc(Cc3cccn3C)n2-c2ccccc2)s1
inactive: growth inhibition [1] 10.8% | viability increase [3] 0.97% | viability [4] 95% | viability [5] 95.3% | inhibition [6] 1.31% | RAM network inhibition [7] 4.48%
active: growth inhibition [2] 46.5%

COC(=O)C1=CN(C(C)C)C=C(C(=O)OC)C1c1cccc(OC)c1
inactive: growth inhibition [1] -3.31% | growth inhibition [2] -9.06% | viability increase [3] -4.15% | viability [4] 73.8% | viability [5] 63.2% | inhibition [6] 0.405% | RAM network inhibition [7] 5.46%

NC(=O)c1sc(=S)n(-c2ccc(Br)cc2)c1N
inactive: growth inhibition [1] -6.66% | growth inhibition [2] 0.735% | viability increase [3] -4.05% | viability [4] 97.7% | viability [5] 83.7% | inhibition [6] 1.51% | RAM network inhibition [7] 2.48%

O=C(CSc1ncnc2c1oc1ccccc12)NC1CCCCC1
inactive: growth inhibition [1] -5.42% | growth inhibition [2] 3.17% | viability increase [3] -0.15% | viability [4] 95% | viability [5] 85.3% | inhibition [6] 1.92% | RAM network inhibition [7] 4.21%

CC(c1ccccc1)C(CC(=O)O)C(=O)NC1CCCCC1 (stereo not drawn)
inactive: growth inhibition [1] -12.4% | growth inhibition [2] -1.39% | viability increase [3] -0.07% | viability [4] 98.2% | viability [5] 103% | inhibition [6] 1.54% | RAM network inhibition [7] 1.1%

COc1cc(OC)nc(NC(=O)C(C)C)n1
inactive: growth inhibition [1] -1.12% | growth inhibition [2] 6.71% | viability increase [3] -0.57% | viability [4] 104% | viability [5] 97.3% | inhibition [6] 1.01% | RAM network inhibition [7] 4.06%

CCc1nc2oc(C(=O)c3ccccc3)c(N)c2c2c1COC(C)(C)C2
inactive: growth inhibition [1] -10.5% | growth inhibition [2] -9.15% | viability increase [3] -4.48% | viability [4] 81.6% | viability [5] 80.1% | inhibition [6] 0.79% | RAM network inhibition [7] 0.85%

CCc1nc(N(CC)CC)c2oc3ccccc3c2n1
inactive: growth inhibition [1] -2.86% | growth inhibition [2] -35.2% | viability increase [3] -4.87% | viability [4] 75.5% | viability [5] 71% | inhibition [6] -0.16% | RAM network inhibition [7] 1.04%

O=C1c2ccccc2C(=O)N1CCc1nc2ccccc2c(=O)n1Cc1ccco1
inactive: growth inhibition [1] -8.88% | growth inhibition [2] -1.42% | viability increase [3] -3.47% | viability [4] 89.7% | viability [5] 88.6% | inhibition [6] 1.29% | RAM network inhibition [7] 1.59%

Cc1ccc(C2c3c(oc4cc(C)c(C)cc4c3=O)C(=O)N2CCCN2CCOCC2)cc1 (stereo not drawn)
inactive: growth inhibition [1] -5.16% | growth inhibition [2] -18.6% | viability increase [3] -4.87% | viability [4] 83.3% | viability [5] 90% | inhibition [6] 3.33% | RAM network inhibition [7] -0.94%
